Source: ChEMBL document CHEMBL3739344, “A novel class of negative allosteric modulators of NMDA receptor function” (Bioorg Med Chem Lett, 2015)
Values after ≈ are worked out from the molar mass of the structure shown. Active and inactive are the calls of the source. The rule behind the calls is not given here.

Columns and labels:
[1] = test system: Primary neuron; assay: Neuroprotective activity in rat primary hippocampal neurons assessed as 100 uM NMDA and 30 uM glycine induced LDH release in media at 10 uM after 20 to 24 hrs by spectrophotometric analysis; format: functional, cell-based
Outline: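 Rat hippocampal neurons were cultured 7–10 days in vitro at 37 °C. They were challenged for 1 h in Mg2+-free medium with 100 µM NMDA plus 30 µM glycine, then returned to normal medium. LDH in the supernatant was read spectrophotometrically 20–24 h later and expressed relative to vehicle-treated cells. Triplicates from 6 independent experiments.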

[2] = biological target: Glutamate NMDA receptor; Grin1/Grin2c (Rattus norvegicus, UniProt P35439+Q00961); assay: Negative allosteric modulation of rat GluN1a/GluN2C receptor expressed in Xenopus laevis oocytes assessed as suppression of 100 uM glutamate and 30 uM glycine induced-current by voltage clamp recording method; format: cell-based
Outline: (§1)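 Rat GluN1-1a cRNA co-injected with GluN2A, 2B, 2C or 2D cRNA into Xenopus oocytes; expression 1–3 days at 16–19 °C. Two-electrode voltage clamp. Currents evoked by 100 µM glutamate plus 30 µM glycine, alone and then with rising inhibitor concentrations. […] 4–17 oocytes from ≥2 frogs.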

[3] = biological target: T1, Glutamate NMDA receptor; Grin1/Grin2c (Rattus norvegicus) (UniProt P35439+Q00961); assay: Negative allosteric modulation of rat GluN1a/GluN2C receptor expressed in Xenopus laevis oocytes assessed as suppression of 100 uM glutamate and 30 uM glycine induced-current at saturating compound level by voltage clamp recording method; format: cell-based; outline: as §1
[4] = biological target: T2, Glutamate NMDA receptor; Grin1/Grin2a (Rattus norvegicus) (UniProt P35439+Q00959); assay: Negative allosteric modulation of rat GluN1a/GluN2A receptor expressed in Xenopus laevis oocytes assessed as suppression of 100 uM glutamate and 30 uM glycine induced-current at saturating compound level by voltage clamp recording method; format: cell-based; outline: as §1
[5] = biological target: T3, Ionotropic glutamate receptor NMDA 1/2D (Rattus norvegicus) (UniProt P35439+Q62645); assay: Negative allosteric modulation of rat GluN1a/GluN2D receptor expressed in Xenopus laevis oocytes assessed as suppression of 100 uM glutamate and 30 uM glycine induced-current at saturating compound level by voltage clamp recording method; format: cell-based; outline: as §1
[6] = Solubility of compound in TEVC electrophysiological solution at 3.25 to 100 uM by nephelometric method; format: physicochemical
Outline: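 Nephelometry measuring forward light scattering of each compound at 3.25–100 µM in TEVC recording solution. Maximum solubility taken as the intersection point of a linear segmental regression. Mean of n = 2 in quadruplicate.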

[7] = biological target: Glutamate NMDA receptor; Grin1/Grin2b (Rattus norvegicus, UniProt P35439+Q00960); assay: Negative allosteric modulation of rat GluN1a/GluN2B receptor expressed in Xenopus laevis oocytes assessed as suppression of 100 uM glutamate and 30 uM glycine induced-current by voltage clamp recording method; format: cell-based; outline: as §1
[8] = biological target: Glutamate NMDA receptor; Grin1/Grin2a (Rattus norvegicus, UniProt P35439+Q00959); assay: Negative allosteric modulation of rat GluN1a/GluN2A receptor expressed in Xenopus laevis oocytes assessed as suppression of 100 uM glutamate and 30 uM glycine glycine induced-current by voltage clamp recording method; format: cell-based; outline: as §1
[9] = biological target: T4, Glutamate NMDA receptor; Grin1/Grin2b (Rattus norvegicus) (UniProt P35439+Q00960); assay: Negative allosteric modulation of rat GluN1a/GluN2B receptor expressed in Xenopus laevis oocytes assessed as suppression of 100 uM glutamate and 30 uM glycine induced-current at saturating compound level by voltage clamp recording method; format: cell-based; outline: as §1
[10] = biological target: Ionotropic glutamate receptor NMDA 1/2D (Rattus norvegicus, UniProt P35439+Q62645); assay: Negative allosteric modulation of rat GluN1a/GluN2D receptor expressed in Xenopus laevis oocytes assessed as suppression of 100 uM glutamate and 30 uM glycine induced-current by voltage clamp recording method; format: cell-based; outline: as §1
[11] = species: Rattus norvegicus; assay: Selectivity ratio of IC50 for rat GluN1a/GluN2A receptor expressed in Xenopus laevis oocytes to IC50 for rat GluN1a/GluN2D receptor expressed in Xenopus laevis oocytes; format: cell-based
[12] = biological target: T2, Glutamate NMDA receptor; Grin1/Grin2a (Rattus norvegicus); assay: Negative allosteric modulation of rat GluN1a/GluN2A receptor expressed in Xenopus laevis oocytes assessed as suppression of 100 uM glutamate and 30 uM glycine induced-current at 30 uM by voltage clamp recording method; format: cell-based
[13] = biological target: T4, Glutamate NMDA receptor; Grin1/Grin2b (Rattus norvegicus); assay: Negative allosteric modulation of rat GluN1a/GluN2B receptor expressed in Xenopus laevis oocytes assessed as suppression of 100 uM glutamate and 30 uM glycine induced-current at 30 uM by voltage clamp recording method; format: cell-based
[14] = biological target: T3, Ionotropic glutamate receptor NMDA 1/2D (Rattus norvegicus); assay: Negative allosteric modulation of rat GluN1a/GluN2D receptor expressed in Xenopus laevis oocytes assessed as suppression of 100 uM glutamate and 30 uM glycine at 30 uM glycine induced-current by voltage clamp recording method; format: cell-based
[15] = biological target: T1, Glutamate NMDA receptor; Grin1/Grin2c (Rattus norvegicus); assay: Negative allosteric modulation of rat GluN1a/GluN2C receptor expressed in Xenopus laevis oocytes assessed as suppression of 100 uM glutamate and 30 uM glycine at 30 uM glycine induced-current by voltage clamp recording method; format: cell-based

SMILES | Activity [1] | IC50 [2] | inhibition [3] | inhibition [4] | inhibition [5] | solubility kinetic [6] | IC50 [7] | IC50 [8] | inhibition [9] | IC50 [10] | Ratio IC50 [11] | inhibition [12] | inhibition [13] | inhibition [14] | inhibition [15]
C[C@]12N[C@H](Cc3ccccc31)c1ccccc12 | Active | – | – | – | – | – | – | – | – | – | – | – | – | – | –
COC(=O)c1c(NC(=O)CC2SC(N)=NC2=O)sc2c1CCCC2 (racemic) | – | 1 µM | 88% | 81% | 86% | 57 µM (≈ 20.9 µg/mL) | 4.2 µM | 3.4 µM | 86% | 1.1 µM | – | – | – | – | –
COC(=O)c1c(NC(=O)CC2SC(N)=NC2=O)sc2c1CCC(C)C2 (racemic) | – | 0.3 µM | 95% | 80% | 94% | 20 µM (≈ 7.63 µg/mL) | 0.6 µM | 0.7 µM | 74% | 0.3 µM | – | – | – | – | –
CCc1cc(C(=O)OC)c(NC(=O)CC2SC(N)=NC2=O)s1 (racemic) | – | 2.5 µM | 97% | 98% | 98% | – | 9.3 µM | 4.8 µM | 97% | 2.6 µM | – | – | – | – | –
CCOC(=O)c1c(NC(=O)CC2SC(=N)NC2=O)sc2c1CCC(F)(F)C2 (racemic) | – | 1.4 µM | 75% | 84% | 65% | 35 µM (≈ 14.6 µg/mL) | 8 µM | 5.2 µM | 74% | 1.5 µM | – | – | – | – | –
CCOC(=O)c1c(NC(=O)CC2SC(=N)NC2=O)sc2c1CCOC2 (racemic) | – | 2.9 µM | 59% | 74% | 41% | – | 5.6 µM | 3 µM | 69% | 2.1 µM | – | – | – | – | –
CCOC(=O)c1c(NC(=O)CC2SC(=N)NC2=O)sc2c1CCC(C)(C)C2 (racemic) | – | 9.3 µM | 89% | 72% | 90% | 37 µM (≈ 15.2 µg/mL) | 9.2 µM | 16.1 µM | 44% | 8.8 µM | – | – | – | – | –
CCc1c(C)sc(NC(=O)CC2SC(=N)NC2=O)c1C(=O)OC (racemic) | – | 6.7 µM | 85% | 79% | 82% | – | 43.8 µM | 26.8 µM | 77% | 9.1 µM | – | – | – | – | –
CCOC(=O)c1c(NC(=O)CC2SC(=N)NC2=O)sc2c1CCSC2 (racemic) | – | 0.8 µM | 88% | 82% | 84% | – | 12.2 µM | 6.2 µM | 78% | 0.8 µM | 7 | – | – | – | –
CCOC(=O)c1c(NC(=O)CC2SC(=N)NC2=O)sc2c1CCC(CC)C2 (racemic) | – | 0.9 µM | 80% | 58% | 73% | 73 µM (≈ 29.9 µg/mL) | 2.2 µM | 3.4 µM | 59% | 1.5 µM | – | – | – | – | –
CCOC(=O)c1cc(C)sc1NC(=O)CC1SC(=N)NC1=O (racemic) | – | 11.2 µM | 98% | 93% | 99% | – | 44.9 µM | 42.8 µM | 91% | 12.3 µM | – | – | – | – | –
CCOC(=O)c1cc(CC)sc1NC(=O)CC1SC(=N)NC1=O (racemic) | – | 3.7 µM | 97% | 96% | 94% | – | 9.7 µM | 6.2 µM | 96% | 2.6 µM | – | – | – | – | –
N#Cc1c(NC(=O)CC2SC(=N)NC2=O)sc2c1CCCC2 (racemic) | – | 2.9 µM | 59% | – | 63% | 36 µM (≈ 12 µg/mL) | – | – | – | 4.3 µM | – | – | – | – | –
CCOC(=O)c1c(NC(=O)CC2SC(=N)NC2=O)sc2c1CCCC2 (racemic) | – | 1.2 µM | 53% | 61% | 41% | 54 µM (≈ 20.6 µg/mL) | 4.2 µM | 2.3 µM | 35% | 0.6 µM | – | – | – | – | –
COC(=O)c1ccsc1NC(=O)CC1SC(=N)NC1=O (racemic) | – | 41 µM | 100% | – | 99% | – | – | – | – | 43.3 µM | – | < 25% | < 25% | – | –
COC(=O)c1c(NC(=O)CC2SC(=N)NC2=O)sc(C)c1C (racemic) | – | 9.7 µM | 88% | 88% | 94% | – | 28.2 µM | 22.3 µM | 63% | 10.4 µM | – | – | – | – | –
CCOC(=O)c1c(NC(=O)CC2SC(=N)NC2=O)sc(C)c1C (racemic) | – | 8.1 µM | 77% | 80% | 81% | – | – | 30.2 µM | – | 13 µM | – | – | < 25% | – | –
CCOC(=O)c1c(NC(=O)CC2NC(=O)NC2=O)sc2c1CCCC2 (racemic) | – | – | – | – | – | – | – | – | – | – | – | < 25% | < 25% | < 25% | < 25%
CCOC(=O)c1c(NC(=O)CC2S/C(=N\C)N(C)C2=O)sc2c1CCCC2 (racemic) | – | – | – | – | – | – | – | – | – | – | – | < 25% | < 25% | < 25% | < 25%
CCOC(=O)c1c(NC(=O)CC2SC(=O)NC2=O)sc2c1CCC2 (racemic) | – | – | – | – | – | – | – | – | – | – | – | < 25% | < 25% | < 25% | < 25%
CCOC(=O)c1c(NC(=O)CC2SC(=O)NC2=O)sc2c1CCCC2 (racemic) | – | – | – | – | – | – | – | – | – | – | – | < 25% | < 25% | < 25% | < 25%
COC(=O)c1c(NC(=O)CC2SC(N)=NC2=O)sc2c1CCC(C(C)(C)C)C2 (racemic) | – | – | – | – | – | – | – | – | – | – | – | < 25% | < 25% | < 25% | < 25%
N=C1NC(=O)C(CC(=O)Nc2sc3c(c2C(=O)O)CCCC3)S1 (racemic) | – | – | – | – | – | – | – | – | – | – | – | < 25% | < 25% | < 25% | < 25%
